Measurements pooled from the literature.
Compare with care: the assays were run in different laboratories.
Target: Phosphatidylinositol 4-phosphate 5-kinase type-1 gamma (PIP5K1C, Homo sapiens, UniProt O60331)

`Nc1ncnc2occ(-c3ccc(NC(=O)Nc4cc(C(F)(F)F)ccc4F)cc3)c12` gave a remaining signal of 0% (cell-free assay; 20 µM).
`Cc1cnc(NC2CCOCC2)nc1-n1cnc(C(=O)NC(CN)c2cc(F)cc(Cl)c2)c1` (centres unmarked) gave a remaining activity of 96% (enzyme activity; inhibitor; radiometric; 1 µM).
With `CNCc1ccccc1-c1csc([C@@H](C)Nc2nc(C)nc3cc(OC)c(OC)cc23)c1` the remaining binding was 88% (cell-free assay; competition with immobilised ligand; 1 µM).
`Cc1cc(NC(=O)c2cccc3cc(-c4cccc5[nH]nc(N)c45)ccc23)ccc1F` has an activity vs control of 110% (enzyme activity; inhibitor; 0.1 µM).
`COc1cc(Cl)c(C(=O)N[C@@H](CN[C@H]2CC[C@@H](N)CC2)Cc2ccc(C#N)cc2)cc1-c1ccc(CN[C@H](C)c2ccc(C)cc2)o1` has a remaining activity of 96% (enzyme activity; inhibitor; 1 µM).
`O=C(CSc1nc2nccnc2c(=O)n1CCc1ccccc1)Nc1nccs1` has an inhibition of 12% (enzyme activity; inhibitor; 10 µM).
`Cc1ccc(NC(=O)c2ccc(C)c(C(F)(F)F)c2)cc1C#Cc1nn(C2CCC(O)CC2)c2ncnc(N)c12` (centres unmarked) gave a remaining signal of 98% (cell-free assay; 10 µM).
`Cc1ccc(C(=O)Nc2ccc(CN3CCN(C)CC3)c(C(F)(F)F)c2)cc1C#Cc1cnc2cccnn12` has a remaining signal of 100% (cell-free assay; 23.5 nM).
`CN1CC(Oc2cnc(C#N)cc2-c2ccn3nc(NC(=O)C4CC4)cc3c2)C1` has an inhibition of -3% (enzyme activity; inhibitor; 1 µM).
For `CS(=O)(=O)Nc1cccc(-c2csc(NC(=O)CSc3nc4nccnc4c(=O)n3CCc3ccccc3)n2)c1`, the inhibition was 0% (enzyme activity; inhibitor; 10 µM).
The remaining binding of `CC1=C(C#N)C(c2ccc3c(c2)c(NC(=O)c2ccccc2C)nn3C)C(C#N)=C(C)N1` is reported as 91% (cell-free assay; competition with immobilised ligand; 1 µM).
